{"source": "ChEMBL document CHEMBL3808351", "about": "“Synthesis, biological evaluation, and physicochemical property assessment of 4-substituted 2-phenylaminoquinazolines as Mer tyrosine kinase inhibitors” (Bioorg Med Chem, 2016)", "key": {"[1]": {"test": "Solubility of the compound in phosphate buffer at pH 7.4 by HPLC-UV method", "assay_type": "physicochemical", "how_it_was_run": "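Compound stock was 10 mg/mL in DMSO. It was diluted into pH 7.4 phosphate buffer to a final 1% DMSO and stirred 4 h at room temperature, then spun at 10,000 rpm for 5 min. The saturated supernatant was read by HPLC-UV at 254 nm on a C18 column with a MeOH/water gradient. Concentration was taken from an acetonitrile standard curve spanning 0.20–50 µg/mL. Samples were run in triplicate.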"}, "[2]": {"test": "n-octanol-water partition co-efficient, log P of the compound after 24 hrs by HPLC analysis", "assay_type": "physicochemical"}, "[3]": {"test": "Antiproliferative activity against human DU145 cells after 48 hrs by SRB method", "assay_type": "functional", "conditions": "DU-145, 48 h"}, "[4]": {"target": "T1, Tyrosine-protein kinase Mer (Homo sapiens, UniProt Q12866)", "T1 sequence (Q12866 whole entry)": "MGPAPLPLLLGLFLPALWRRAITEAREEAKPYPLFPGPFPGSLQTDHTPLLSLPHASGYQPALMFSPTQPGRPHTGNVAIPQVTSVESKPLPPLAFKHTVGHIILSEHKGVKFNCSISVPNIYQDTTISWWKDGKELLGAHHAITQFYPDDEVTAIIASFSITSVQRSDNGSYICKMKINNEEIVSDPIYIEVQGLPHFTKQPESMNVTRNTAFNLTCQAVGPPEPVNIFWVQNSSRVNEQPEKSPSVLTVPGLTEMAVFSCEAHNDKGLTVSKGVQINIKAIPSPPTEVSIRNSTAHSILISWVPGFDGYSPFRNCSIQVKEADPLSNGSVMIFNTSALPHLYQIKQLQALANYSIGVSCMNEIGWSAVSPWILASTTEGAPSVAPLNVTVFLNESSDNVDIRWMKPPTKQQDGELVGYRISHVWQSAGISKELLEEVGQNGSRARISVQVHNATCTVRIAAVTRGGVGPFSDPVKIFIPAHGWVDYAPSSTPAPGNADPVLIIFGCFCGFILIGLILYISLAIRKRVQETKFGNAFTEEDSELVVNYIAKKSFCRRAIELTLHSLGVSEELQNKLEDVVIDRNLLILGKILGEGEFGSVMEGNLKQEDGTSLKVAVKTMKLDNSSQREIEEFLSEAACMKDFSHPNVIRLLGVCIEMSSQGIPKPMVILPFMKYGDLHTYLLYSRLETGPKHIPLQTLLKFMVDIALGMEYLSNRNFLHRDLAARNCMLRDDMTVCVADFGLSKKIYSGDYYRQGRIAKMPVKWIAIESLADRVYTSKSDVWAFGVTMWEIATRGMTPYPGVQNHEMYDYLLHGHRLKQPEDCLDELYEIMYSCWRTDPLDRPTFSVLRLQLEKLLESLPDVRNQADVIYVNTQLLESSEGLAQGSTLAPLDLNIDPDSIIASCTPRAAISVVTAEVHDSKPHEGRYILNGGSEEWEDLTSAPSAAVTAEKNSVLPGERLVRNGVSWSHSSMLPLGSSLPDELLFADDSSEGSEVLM", "test": "Inhibition of MERTK (unknown origin) using EFPIYDFLPAKKK-CONH2 as substrate and ATP after 180 mins by microfluidic capillary electrophoresis method"}, "A549": {"system": "A549", "test": "Antiproliferative activity against human A549 cells after 48 hrs by SRB method", "assay_type": "functional", "conditions": "A549, 48 h"}, "[5]": {"test": "Antiproliferative activity against human KBVIN cells after 48 hrs by SRB method", "assay_type": "functional"}, "KB": {"system": "KB", "test": "Antiproliferative activity against human KB cells after 48 hrs by SRB method", "assay_type": "functional"}}, "data": [{"smiles": "COc1ccc(N(C)c2nc(NC3CCCC3)c3ccccc3n2)cc1", "values": [{"measurement": "solubility", "setting": "[1]", "value": 1.11, "unit": "µg/mL"}, {"measurement": "logP", "setting": "[2]", "value": "> 5"}]}, {"smiles": "Nc1ccc(Nc2nc(NCCCO)c3ccccc3n2)cc1", "values": [{"measurement": "GI50", "setting": "[3]", "value": 20.8, "unit": "µM"}, {"measurement": "IC50", "setting": "[4]", "value": "> 30", "unit": "µM"}, {"measurement": "GI50", "setting": "A549", "value": 17.1, "unit": "µM"}]}, {"smiles": "OCCCNc1nc(Nc2ccc(F)cc2)nc2ccccc12", "values": [{"measurement": "GI50", "setting": "[3]", "value": 20.6, "unit": "µM"}, {"measurement": "IC50", "setting": "[4]", "value": "> 30", "unit": "µM"}, {"measurement": "GI50", "setting": "A549", "value": 19.3, "unit": "µM"}]}, {"smiles": "N#Cc1ccc(Nc2nc(NC3CCCC3)c3ccccc3n2)cc1", "values": [{"measurement": "GI50", "setting": "[3]", "value": "> 31.3", "unit": "µM"}, {"measurement": "IC50", "setting": "[4]", "value": "> 30", "unit": "µM"}, {"measurement": "GI50", "setting": "A549", "value": "> 31.3", "unit": "µM"}]}, {"smiles": "COc1ccc(Nc2nc(NC3CCCC3)c3ccccc3n2)cc1", "values": [{"measurement": "solubility", "setting": "[1]", "value": 10.4, "unit": "µg/mL"}, {"measurement": "logP", "setting": "[2]", "value": "> 5"}]}, {"smiles": "CCCNc1nc(N(C)c2ccc(OC)cc2)nc2ccccc12", "values": [{"measurement": "solubility", "setting": "[1]", "value": 3.43, "unit": "µg/mL"}, {"measurement": "logP", "setting": "[2]", "value": "> 5"}]}, {"smiles": "CCCNc1nc(Nc2ccc(OC)cc2)nc2ccccc12", "values": [{"measurement": "solubility", "setting": "[1]", "value": 4.36, "unit": "µg/mL"}, {"measurement": "logP", "setting": "[2]", "value": "> 5"}]}, {"smiles": "Fc1ccc(Nc2nc(NC3CCCC3)c3ccccc3n2)cc1", "values": [{"measurement": "solubility", "setting": "[1]", "value": 1.54, "unit": "µg/mL"}, {"measurement": "logP", "setting": "[2]", "value": "> 5"}]}, {"smiles": "COc1ccc(Nc2nc(NCCCO)c3ccccc3n2)cc1", "values": [{"measurement": "solubility", "setting": "[1]", "value": 95.6, "unit": "µg/mL"}, {"measurement": "logP", "setting": "[2]", "value": 2.54}]}, {"smiles": "CNc1nc(Nc2ccc(OC)cc2)nc2ccccc12", "values": [{"measurement": "solubility", "setting": "[1]", "value": 6.61, "unit": "µg/mL"}, {"measurement": "logP", "setting": "[2]", "value": 3.21}]}, {"smiles": "Oc1ccc(Nc2nc(NC3CCCC3)c3ccccc3n2)cc1", "values": [{"measurement": "solubility", "setting": "[1]", "value": 3.1, "unit": "µg/mL"}, {"measurement": "logP", "setting": "[2]", "value": 3.95}]}, {"smiles": "N#Cc1ccc(Nc2nc(NCCCO)c3ccccc3n2)cc1", "values": [{"measurement": "solubility", "setting": "[1]", "value": 7.52, "unit": "µg/mL"}, {"measurement": "logP", "setting": "[2]", "value": 2.84}]}, {"smiles": "Nc1ccc(Nc2nc(N3CCOCC3)c3ccccc3n2)cc1", "values": [{"measurement": "IC50", "setting": "[4]", "value": "> 30", "unit": "µM"}]}, {"smiles": "Fc1ccc(Nc2nc(N3CCOCC3)c3ccccc3n2)cc1", "values": [{"measurement": "IC50", "setting": "[4]", "value": "> 30", "unit": "µM"}]}, {"smiles": "COc1ccc(N(C)c2nc(NCC3CCOCC3)c3ccccc3n2)cc1", "values": [{"measurement": "IC50", "setting": "[4]", "value": "> 30", "unit": "µM"}]}, {"smiles": "CC(=O)O[C@H]1C(=O)[C@@]2(C)[C@H]([C@H](OC(=O)c3ccccc3)[C@]3(O)C[C@H](OC(=O)[C@H](O)[C@@H](NC(=O)c4ccccc4)c4ccccc4)C(C)=C1C3(C)C)[C@]1(OC(C)=O)CO[C@@H]1C[C@@H]2O", "note": "[PACLITAXEL]", "values": [{"measurement": "GI50", "setting": "[5]", "value": 0.948, "unit": "µM"}, {"measurement": "GI50", "setting": "A549", "value": 0.0049, "unit": "µM"}, {"measurement": "GI50", "setting": "KB", "value": 0.0026, "unit": "µM"}]}, {"smiles": "COc1ccc(N(C)c2nc(N3CCOCC3)c3ccccc3n2)cc1", "values": [{"measurement": "IC50", "setting": "[4]", "value": "> 30", "unit": "µM"}]}]}
